Assay results from the M2OR odorant receptor database.

Each compound was assayed against T1, UniProt Q8VGL7. Settings: stereoisomer not certain.
T1 sequence (whole entry): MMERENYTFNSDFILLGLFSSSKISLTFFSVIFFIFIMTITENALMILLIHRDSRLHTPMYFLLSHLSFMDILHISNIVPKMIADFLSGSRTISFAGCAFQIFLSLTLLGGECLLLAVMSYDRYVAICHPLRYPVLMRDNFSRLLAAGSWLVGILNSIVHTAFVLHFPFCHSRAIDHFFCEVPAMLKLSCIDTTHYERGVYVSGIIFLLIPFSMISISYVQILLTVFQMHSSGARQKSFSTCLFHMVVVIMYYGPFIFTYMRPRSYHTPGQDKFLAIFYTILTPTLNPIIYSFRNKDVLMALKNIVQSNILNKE
In short: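 Each entry records the cell line, G-protein, co-transfected protein and tags used. Methods varied with the source, often transient luciferase assays in mammalian cell lines. A receptor–molecule pair is called responsive (active) if the original authors judged its signal statistically different from baseline and non-responsive (inactive) otherwise.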

Row | Compound | odorant receptor agonist call
1 | CCCCC(C)=O | inactive
2 | CC(=O)OCc1ccccc1 | inactive
3 | C=C(C)C1CCC(C)C(=O)C1 (configuration not stated) | inactive
4 | CCCCOC=O | inactive
5 | CCCCCC1=C(C)CCC1=O | active
6 | CCCCC(=O)O | inactive
7 | CCCCCOC(=O)CCCCC | inactive
8 | CCCCCC=O | inactive
9 | CC(=O)Oc1ccccc1 | inactive
10 | CCCC(=O)C(C)=O | inactive
11 | CCCCCCCCS | inactive
12 | O=c1ccc2ccccc2o1 | inactive
13 | CCCCCCCCCO | inactive
14 | CC(C)=CCCC(C)=CCO | inactive
15 | CCCCCCCC(C)=O | inactive
16 | O=C1CCOc2ccccc21 | active
17 | CCCCCCCO | inactive
